Experimental data published in ChEMBL document CHEMBL4000162, “Arborinane Triterpenoids from Rubia philippinensis Inhibit Proliferation and Migration of Vascular Smooth Muscle Cells Induced by the Platelet-Derived Growth Factor” (J Nat Prod, 2016).
Calls of active or inactive are those of the source. No cut-off for these calls is given here.

Columns and labels:
VSMC [1] = test: Antiproliferative activity against PDGF-BB-stimulated rat VSMC at 10 to 30 uM preincubated for 24 hrs followed by PDGF-BB addition measured after 24 hrs by MTT assay; assay type: functional, cell-based
How it was run: (§1)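 Rat aortic VSMCs seeded at 3.5 × 10^4 cells/mL and grown in DMEM/10% FBS at 37 °C to 70% confluence. Serum-starved 24 h, given compound for 24 h (paclitaxel 1 μM reference), then stimulated with 25 ng/mL PDGF-BB for 24 h. MTT 5 mg/mL in serum-free DMEM for 4 h, DMSO solubilisation, absorbance read at 565 nm. Means ± SEM of triplicates.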

[2] = Cytotoxicity against rat VSMC assessed as decrease in cell viability at 10 to 30 uM after 48 hrs by MTT assay; assay type: cell-based
How it was run: (§2)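 Rat aortic VSMCs seeded at 3.5 × 10^4 cells/mL in DMEM/10% FBS and grown to 70% confluence, then serum-free for 24 h. Exposed to compound for 48 h without PDGF (digitonin 100 μg/mL reference). Viability by MTT: 5 mg/mL for 4 h, DMSO, absorbance at 565 nm. Means ± SEM.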

[3] = Antiproliferative activity against PDGF-BB-stimulated rat VSMC at 5 uM preincubated for 24 hrs followed by PDGF-BB addition measured after 24 hrs by MTT assay relative to control; assay type: functional; how it was run: as §1
[4] = Cytotoxicity against rat VSMC assessed as decrease in cell viability at 5 uM after 48 hrs by MTT assay; assay type: cell-based; how it was run: as §2
VSMC [5] = test: Antimigratory activity against PDGF-BB-stimulated rat VSMC at 10 to 30 uM preincubated for 2 hrs followed by PDGF-BB addition measured after 48 hrs by scratch wound-healing assay; assay type: functional, cell-based
How it was run: (§3)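 Rat aortic VSMCs (enzymatic dispersion; DMEM, 10% FBS) grown in 12-well plates to >90% confluence, serum-starved 24 h, scratched with two lines and imaged at 0 h. Pretreated 2 h with compound (paclitaxel 1 μM as reference), then 25 ng/mL PDGF-BB for 48 h. Fixed in 100% MeOH, stained with 0.5% crystal violet, migration area quantified from images. Means ± SEM of triplicate experiments.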

VSMC [6] = test: Antiproliferative activity against PDGF-BB-stimulated rat VSMC at 30 uM preincubated for 24 hrs followed by PDGF-BB addition measured after 24 hrs by MTT assay; assay type: functional, cell-based; how it was run: as §1
VSMC [7] = test: (§4) Antimigratory activity against PDGF-BB-stimulated rat VSMC at 30 uM preincubated for 2 hrs followed by PDGF-BB addition measured after 48 hrs by scratch wound-healing assay; assay type: functional; how it was run: as §3
[8] = Cytotoxicity against rat VSMC assessed as decrease in cell viability at 30 uM after 48 hrs by MTT assay; assay type: cell-based; how it was run: as §2
VSMC [9] = test: Antimigratory activity against PDGF-BB-stimulated rat VSMC preincubated for 2 hrs followed by PDGF-BB addition measured after 48 hrs by scratch wound-healing assay; assay type: functional, cell-based; how it was run: as §3
VSMC [10] = test: Antimigratory activity against PDGF-BB-stimulated rat VSMC preincubated for 2 hrs followed by PDGF-BB addition measured after 48 hrs by photograph-based scratch wound-healing assay; assay type: functional, cell-based; how it was run: as §3
[11] = Antimigratory activity against PDGF-BB-stimulated rat VSMC at 10 uM preincubated for 2 hrs followed by PDGF-BB addition measured after 48 hrs by scratch wound-healing assay; assay type: functional; how it was run: as §3
[12] = as §4; assay type: functional; how it was run: as §3

SMILES | inhibition (VSMC [1]) | Activity [2] | inhibition at 5 µM [3] | Activity [4] | Activity (VSMC [5]) | further results
CC(C)[C@@H]1C[C@@H]2OC[C@]13CC[C@@]1(C)[C@H]4C(=CC[C@]1(C)[C@@H]23)[C@@]1(C)CC[C@H](O)C(C)(C)[C@@H]1C[C@@H]4O | Active | Toxic | 62.6% | Non-Toxic | Active | 
CC(=O)OC[C@@]12CC[C@@]3(C)[C@H]4C(=CC[C@]3(C)[C@H]1[C@H](O)C[C@H]2C(C)C)[C@@]1(C)CC[C@H](OC(C)=O)C(C)(C)[C@@H]1C[C@@H]4O |  |  |  |  |  | inhibition (VSMC [6]): Active; Activity (VSMC [7]): Active; Activity [8]: Toxic
CC(=O)O[C@@H]1C[C@@H](C(C)C)[C@]2(C)CC[C@@]3(C)[C@H]4C(=CC[C@]3(C)[C@@H]12)[C@@]1(C)C=CC(=O)C(C)(C)[C@@H]1C[C@@H]4O | Active | Toxic | 41.1% | Non-Toxic |  | 
CC(=O)O[C@@H]1C[C@@H](C(C)C)[C@]2(C)CC[C@@]3(C)[C@H]4C(=CC[C@]3(C)[C@@H]12)[C@@]1(C)CC[C@H](O)C(C)(C)[C@@H]1C[C@@H]4O | Active | Toxic |  |  | Active | 
CC(=O)O[C@H]1CC[C@]2(C)C3=CC[C@]4(C)[C@H]5[C@H](O)C[C@@H](C(C)C)[C@]5(CO)CC[C@@]4(C)[C@@H]3[C@@H](O)C[C@H]2C1(C)C |  | Non-Toxic |  |  |  | Activity (VSMC [9]): Dose-dependent effect; Activity (VSMC [10]): Dose-dependent effect; Activity [11]: 38.5%; Activity [12]: 57.6%
